Results published in ChEMBL document CHEMBL1157107, “Gastroprotective effect of carnosic acid gamma-lactone derivatives” (J Nat Prod, 2010).

Legend:
Mus musculus [1] = assay: Gastroprotective activity in Swiss albino mouse assessed as reduction in HCl/EtOH-induced gastric lesions at 40 mg/kg, po dosed 50 mins before HCl/EtOH challenge measured after 1 hr relative to control; format: functional, Stomach; parameters: scale not given: the % may be the effect or the level left
How it was run: (§1)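 Male Swiss albino mice (30 ± 3 g) were randomized into groups of 7 and fasted 24 h with free water, then dosed orally. Controls received 12% Tween 80. Mice were killed 1 h after HCl/EtOH. Stomachs were inflated with saline, fixed in 5% formalin for 30 min and opened along the greater curvature. Lesion index was the summed lesion length (mm), compared with controls by ANOVA/Dunnett.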

MRC5 = assay: Cytotoxicity against human MRC5 cells after 24 hrs by neutral red uptake assay; format: cell-based; conditions: MRC5, 24 h
How it was run: (§2)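 Confluent monolayers, seeded at 25 000 cells/mL, were used. MRC-5 and Hep G2 were grown in MEM and AGS in Ham F-12, all with 10% heat-inactivated FBS at 37 °C and 5% CO₂. Cells were exposed for 24 h to 0–1000 µM compound with 1% DMSO final. Viability was read by neutral red uptake as % of control, with quadruplicates in three separate experiments. IC50 was read graphically from dose-response curves.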

AGS = assay: Cytotoxicity against human AGS cells after 24 hrs by neutral red uptake assay; format: cell-based; how it was run: as §2
HepG2 = assay: Cytotoxicity against human HepG2 cells after 24 hrs by neutral red uptake assay; format: cell-based; conditions: HepG2, 24 h; how it was run: as §2
Mus musculus [2] = assay: Gastroprotective activity in Swiss albino mouse assessed as reduction in HCl/EtOH-induced gastric lesions at 20 mg/kg, po dosed 50 mins before HCl/EtOH challenge measured after 1 hr relative to control; format: functional, Stomach; parameters: scale not given: the % may be the effect or the level left
How it was run: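 Male Swiss albino mice (30 ± 3 g) were randomised into groups of 7 and fasted 24 h with free water. Dosing was oral at 10, 20 or 40 mg/kg; controls received 12% Tween 80. Mice were killed 1 h after HCl/EtOH, and stomachs were saline-inflated, fixed in 5% formalin for 30 min and opened. Lesion index is the summed lesion length (mm); % reduction is versus control. ANOVA with Dunnett's test.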

Mus musculus [3] = assay: Gastroprotective activity in Swiss albino mouse assessed as reduction in HCl/EtOH-induced gastric lesions at 10 mg/kg, po dosed 50 mins before HCl/EtOH challenge measured after 1 hr relative to control; format: functional, Stomach; parameters: scale not given: the % may be the effect or the level left; how it was run: as §1

SMILES	Activity (Mus musculus [1]) [%]	IC50 (MRC5) [µM]	IC50 (AGS) [µM]	IC50 (HepG2) [µM]	Activity (Mus musculus [2]) [%]	Activity (Mus musculus [3]) [%]
CCCCCCCC/C=C/CCCCCCCC(=O)Oc1c(C(C)C)cc2c3c1OC(=O)[C@@]31CCCC(C)(C)[C@@H]1CC2	70	> 1000	822	> 1000	–	–
CC(C)C(=O)Oc1c(C(C)C)cc2c3c1OC(=O)[C@@]31CCCC(C)(C)[C@@H]1CC2	72	119	105	112	–	–
CC(C)c1cc2c3c(c1OC(=O)c1ccccc1)OC(=O)[C@@]31CCCC(C)(C)[C@@H]1CC2	48	512	503	510	–	–
CC(C)c1cc2c3c(c1OC(=O)Cc1c[nH]c4ccccc14)OC(=O)[C@@]31CCCC(C)(C)[C@@H]1CC2	51	109	85.6	251	–	–
CC(C)c1cc2c3c(c1OC(=O)CCl)OC(=O)[C@@]31CCCC(C)(C)[C@@H]1CC2	81	130	103	203	–	–
CC(C)c1cc2c3c(c1O)OC(=O)[C@@]31CCCC(C)(C)[C@@H]1CC2	59.5	293	246	240	30.6	20.8
CCC(=O)Oc1c(C(C)C)cc2c3c1OC(=O)[C@@]31CCCC(C)(C)[C@@H]1CC2	59	125	113	196	–	–
CCCCCCCCCCCC(=O)Oc1c(C(C)C)cc2c3c1OC(=O)[C@@]31CCCC(C)(C)[C@@H]1CC2	36	> 1000	413	> 1000	–	–
CC(C)c1cc2c3c(c1OC(=O)CCC(=O)Oc1c(C(C)C)cc4c5c1OC(=O)[C@]51CCCC(C)(C)C1CC4)OC(=O)[C@@]31CCCC(C)(C)[C@@H]1CC2 (stereo partly specified)	62	> 1000	623	> 1000	–	–
CC(C)c1cc2c(c(O)c1O)[C@@]1(C(=O)O)CCCC(C)(C)[C@@H]1CC2 [CARNOSIC ACID]	–	21.8	89.8	41.3	–	–
COc1c(C(C)C)cc2c3c1OC(=O)[C@@]31CCCC(C)(C)[C@@H]1CC2	71	31.9	26.7	58.1	–	–
CC(C)c1cc2c3c(c1OC(=O)c1ccccc1C(=O)Oc1c(C(C)C)cc4c5c1OC(=O)[C@]51CCCC(C)(C)C1CC4)OC(=O)[C@@]31CCCC(C)(C)[C@@H]1CC2 (stereo partly specified)	15	678	375	611	–	–
CCCC(=O)Oc1c(C(C)C)cc2c3c1OC(=O)[C@@]31CCCC(C)(C)[C@@H]1CC2	82	44.4	99.5	56.1	–	–
Cc1c(OCC(F)(F)F)ccnc1C[S+]([O-])c1nc2ccccc2[nH]1 (stereo unspecified) [LANSOPRAZOLE]	–	–	–	–	80	–
CCCCC/C=C/C/C=C/CCCCCCCC(=O)Oc1c(C(C)C)cc2c3c1OC(=O)[C@@]31CCCC(C)(C)[C@@H]1CC2	45	293	253	289	–	–
CC(C)c1cc2c3c(c1OC(=O)Cc1ccccc1)OC(=O)[C@@]31CCCC(C)(C)[C@@H]1CC2	44	516	133	522	–	–
CC(C)c1cc2c3c(c1OC(=O)CCCc1c[nH]c4ccccc14)OC(=O)[C@@]31CCCC(C)(C)[C@@H]1CC2	50	54.5	46.8	120	–	–
COc1c(C(C)C)cc2c(c1O)[C@@]1(C(=O)O)CCCC(C)(C)[C@@H]1CC2	–	54.9	45.2	43.5	–	–
CC(=O)Oc1c(C(C)C)cc2c3c1OC(=O)[C@@]31CCCC(C)(C)[C@@H]1CC2	62	290	275	294	–	–
CCCCCCCCCCCCCCCC(=O)Oc1c(C(C)C)cc2c3c1OC(=O)[C@@]31CCCC(C)(C)[C@@H]1CC2	65	> 1000	> 1000	> 1000	–	–
CC(C)c1cc2c3c(c1OC(=O)c1cccnc1)OC(=O)[C@@]31CCCC(C)(C)[C@@H]1CC2	9	296	280	264	–	–
